Source: the EternaBench riboswitch data

Test system: MS2 coat protein
Test: apparent Kd, MS2 coat protein; higher = weaker binding; RNA-MaP array; FMN 200 µM where present
How it was run: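 SNAP-549-labelled MS2 coat protein, doubled from 0.7 or 1.5 nM to 3 µM, was titrated over designs transcribed by stalled E. coli RNA polymerase on Illumina sequencing-chip clusters. Titrations were run without and then with constant ligand in 100 mM Tris-HCl pH 7.5, 80 mM KCl, 4 mM MgCl2, BSA, DTT, yeast tRNA and Tween-20. The apparent Kd is the median of filtered per-cluster fits to green signal normalised to red-channel RNA signal and control-cluster median Fmax.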

[1] = designed as: OFF switch for flavin mononucleotide, no ligand
[2] = ligand present: flavin mononucleotide, designed as: OFF switch for flavin mononucleotide
[3] = designed as: ON switch for flavin mononucleotide, no ligand
[4] = ligand present: flavin mononucleotide, designed as: ON switch for flavin mononucleotide

Sequence | apparent Kd [1] | apparent Kd [2] | apparent Kd [3] | apparent Kd [4]
AUAUCCAAUCAAGGAUAUGUAUUAAAGAUUUGAAAACAUGAGGAUCACCCAUGUAUAUGGUGGGAACAGAAGGUGAAUAAGUAA | 140 nM | 164 nM | – | –
UAUCCACAUGAGGAUCACCCAUGUCAGGAUAUUAGAUCUAUAUAUACAUAUAAUUAUUUAAGAAGGGACACUAA | 11.5 nM | 11.8 nM | – | –
GUUAUUUAUGUAGGAUAUGCGAGGCGAGCCUGAGCAGAAGGACAUGAGGAUCACCCAUGUAUUGCGGUUUGUGUUCAGAUCGCU | 17.9 nM | 25.6 nM | – | –
ACUUCACAUGAGGAUCACCCAUGUCAGGCCGGACUAGGAUAUUAUCAACCAGAGUAACCAUAAGAAGGAGUAGGAA | – | – | 64.4 nM | 78.4 nM
GCCUUAUCGGUCAGGAUAUACACCCGUCACUCCUUGUAGAAGGGACAUGAGGAUCACCCAUGUACAUUACAUUG | 31.3 nM | 28.1 nM | – | –
ACAAAAGUUGAUCCUCGCUACAUGAGGAUCACCCAUGUAAUGGAGGAUAUGCAGCAACAAAACUCGCAGAAGGCCAUUUGCUGG | 52.5 nM | 30.5 nM | – | –
GAAAACUGAGGAUAUACUUUGGGAAAAGAAAAGAUGAUGUUACAUGAGGAUCACCCAUGUAGAAGGCAGAAAAA | 25.9 nM | 36 nM | – | –
UUCGUGCAGCUUUGCUGUACGCGUACAUGAGGAUCACCCAUGUAGGAUAUGGUACGCGUUGCGUGCUAGAAGGAUAUGGAGAGG | 18.4 nM | 22.9 nM | – | –
UUAGCAACAUGAGGAUCACCCAUGUAGGAUAUCGCUAUUGUAAUCAUGAAACAUGAUUACAAUAGCGAGAAGGACAUAUGCUUU | 13.9 nM | 14.9 nM | – | –
UUGUUAUAUGUAGGAUAUGCAUAUUAUUAUUAUGCAGAAGGACAUGAGGAUCACCCAUGUAUAUUAUUAUUAUAUGUUAUAUAU | 23.8 nM | 29.8 nM | – | –
CAACAGUCAGGAUAUGCAAAAAAAACGCAACGCAAAAAAAAGCAGAAGGGACAUGAGGAUCACCCAUGUUGUCG | 30.2 nM | 26.3 nM | – | –
GUCAGCUCGUGAGGAUAUACAACACUGCUUCGGCAGUGUAUUAAGAUCACAUGAGGAUCACCCAUGUAGAAGGCACCAGCUGAU | 16.3 nM | 215 nM | – | –
GAUUUCGCAUGAGGAUAUGCUCGCAUUUCAAGAGCAGAAGGUAUGUCAUUAGACAUGAGGAUCACCCAUGUAGUUAAGAUUGAA | – | – | 186 nM | 34.9 nM
UAUUAGUAAGGAUAUCUCGUCAUGGAGGAAACUCCAUGACGAGAGAAGGUACAUGAGGAUCACCCAUGUCUAUU | 16.1 nM | 18.3 nM | – | –
UAUGCACAUGAGGAUCACCCAUGUGAGGAUAUAGGUCGUGUGCGUUCACGCAUCGUACUUAGAAGGCACUGCGG | 46.9 nM | 92.5 nM | – | –
AAUGGGCAGCAGAAGGCAUGUCAACGGACAUGAGGAUCACCCAUGUAGUAUAGCCGAAAGGCACAUGAGGAUAUGCUGCCCUAA | – | – | 19.4 nM | 5.14 nM
GUCUCGAUGUAGAAGGCCGCGUCCGGCUCACGCGGAGGAUAUACAUGAGGAUCACCCAUGUGUCUGUGGCUUAUAUGUUACGGA | 70.8 nM | 68.3 nM | – | –
UUCAGCUCGUGAGGAUAUACAUGUGCUGGAAACAGCACUAUUAAAUUCACAUGAGGAUCACCCAUGUAGAAGGCACGAGCUGAG | 15.4 nM | 18.7 nM | – | –
AAUGCGGCAGGAUAUACAUGAGGAUCACCCAUGUAGAUCAGAUAUAUGGUCGAGCCAUGUAGAAGGGCCGCAAA | 30.8 nM | 110 nM | – | –
AACGAAAGCCAAGGAUAUGCAGGUGACAUGAGGAUCACCCAUGUGGAUUGUGAUCCUUAACUGAUGCAGAAGGUGGAUCUGUUG | 513 nM | 322 nM | – | –
